Measured values from ChEMBL document CHEMBL1649290, “Correlation of in vitro activity, serum levels, and in vivo efficacy of posaconazole against Rhizopus microsporus in a murine disseminated infection” (Antimicrob Agents Chemother, 2009).
≈ marks a conversion by molar mass, not a printed value. Calls of active or inactive are those of the source. The rule behind the calls is not given here.

How the values were obtained:
[1] = Antifungal activity against Rhizopus microsporus FMR 3542 by broth microdilution method; type: functional
Method in brief: (§1)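 CLSI broth microdilution reference method for molds, run on clinical R. microsporus isolates. Isolates were stored at −80°C and subcultured on potato dextrose agar at 35°C before testing. Breakpoints: intermediate 2 μg/ml, resistant ≥4 μg/ml.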

[2] = Antifungal activity against Rhizopus microsporus IHEM 18821 by broth microdilution method; type: functional
Method in brief: (§2)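 Clinical isolates kept at −80°C and subcultured on potato dextrose agar at 35°C before testing. MICs were determined by broth microdilution following the CLSI reference guidelines for filamentous fungi (molds), as part of a 15-strain panel tested against seven antifungal agents.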

[3] = Antifungal activity against Rhizopus microsporus IHEM 13267 by broth microdilution method; type: functional; method in brief: as §2
[4] = Antifungal activity against Rhizopus microsporus CBS 102277 by broth microdilution method; type: functional; method in brief: as §1
[5] = Antifungal activity against Rhizopus microsporus IHEM 4770 by broth microdilution method; type: functional; method in brief: as §2
[6] = Antifungal activity against Rhizopus microsporus UTHSC R-3466 by broth microdilution method; type: functional; method in brief: as §1
[7] = Antifungal activity against Rhizopus microsporus UTHSC 01-983 by broth microdilution method; type: functional; method in brief: as §1
[8] = Antifungal activity against Rhizopus microsporus IHEM 5234 by broth microdilution method; type: functional; method in brief: as §1
[9] = Antifungal activity against Rhizopus microsporus IHEM 15210 by broth microdilution method; type: functional; method in brief: as §2
[10] = Antifungal activity against Rhizopus microsporus UTHSC 03-1802 by broth microdilution method; type: functional; method in brief: as §2
[11] = Antifungal activity against Rhizopus microsporus IHEM 10123 by broth microdilution method; type: functional; method in brief: as §2
[12] = Antifungal activity against Rhizopus microsporus IHEM 13311 by broth microdilution method; type: functional; method in brief: as §2
[13] = Antifungal activity against Rhizopus microsporus UTHSC 04-3294 by broth microdilution method; type: functional; method in brief: as §2
[14] = Antifungal activity against Rhizopus microsporus IHEM 9503 by broth microdilution method; type: functional; method in brief: as §2
[15] = Antifungal activity against Rhizopus microsporus UTHSC 07-371 by broth microdilution method; type: functional; method in brief: as §2
[16] = Drug level in serum of OF1 mouse infected with Rhizopus microsporus UTHSC 01-983 at 20 mg/kg, po BID for 5 days measured after 24 hrs post last dose; type: ADME, organism-based; parameters: dose 20 mg/kg, route oral; settings: read-out: Drug uptake
Method in brief: (§3)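 Immunosuppressed OF1 mice were infected i.v. (5 per group) and dosed orally at 40 mg/kg once daily or 20 mg/kg twice daily for 5 days. Sera were taken 3 h and 24 h after the last dose. Drug was measured by agar bioassay with Candida parapsilosis ATCC 22019 in yeast nitrogen broth, against standards of 0.125–10 μg/ml. Samples were run in duplicate, and the mean of four zone readings was read from the standard curve.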

[17] = Drug level in serum of OF1 mouse infected with Rhizopus microsporus UTHSC 01-983 at 40 mg/kg, po QD for 5 days measured after 3 hrs post last dose; type: ADME, organism-based; parameters: dose 40 mg/kg, route oral; settings: read-out: Drug uptake; method in brief: as §3
[18] = Drug level in serum of OF1 mouse infected with Rhizopus microsporus FMR 3542 at 40 mg/kg, po QD measured after 3 hrs post last dose; type: ADME, organism-based; parameters: dose 40 mg/kg, route oral; settings: read-out: Drug uptake; method in brief: as §3
Rhizopus microsporus [19] = experiment: Antifungal activity against Rhizopus microsporus UTHSC 01-983 infected in OF1 mouse assessed as reduction in fungal load in brain at 20 mg/kg, QD for 5 days; type: functional, organism-based; parameters: dose 20 mg/kg
[20] = Drug level in serum of OF1 mouse infected with Rhizopus microsporus UTHSC 01-983 at 40 mg/kg, po QD for 5 days measured after 24 hrs post last dose; type: ADME, organism-based; parameters: dose 40 mg/kg, route oral; settings: read-out: Drug uptake; method in brief: as §3
Rhizopus microsporus [21] = experiment: Antifungal activity against Rhizopus microsporus FMR 3542 infected in OF1 mouse assessed as reduction in fungal load in brain at 40 mg/kg, QD for 5 days; type: functional, organism-based; parameters: dose 40 mg/kg
Method in brief: (§4)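 Male OF1 mice (30 g) were immunosuppressed 1 day before infection with cyclophosphamide 200 mg/kg i.p. plus 5-fluorouracil 150 mg/kg i.v., then given 2 × 10^3 CFU i.v. (IHEM 4770: 1 × 10^4 CFU). Oral dosing was 40 mg/kg once daily or 20 mg/kg twice daily, starting 24 h post-challenge; ceftazidime s.c. was given on days 1–7. […], 10 mice per group were killed, and brain and kidney homogenates were plated on PDA (18–24 h, 35°C) for CFU.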

Rhizopus microsporus [22] = experiment: Antifungal activity against Rhizopus microsporus IHEM 4770 infected in OF1 mouse assessed as reduction in fungal load in brain at 20 mg/kg, QD for 5 days; type: functional, organism-based; parameters: dose 20 mg/kg
[23] = Drug level in serum of OF1 mouse infected with Rhizopus microsporus FMR 3542 at 20 mg/kg, po BID for 5 days measured after 24 hrs post last dose; type: ADME, organism-based; parameters: dose 20 mg/kg, route oral; settings: read-out: Drug uptake; method in brief: as §3
Rhizopus microsporus [24] = experiment: Antifungal activity against Rhizopus microsporus UTHSC R-3466 infected in OF1 mouse assessed as reduction in fungal load in kidney at 20 mg/kg, QD for 5 days; type: functional, organism-based; parameters: dose 20 mg/kg
[25] = Drug level in serum of OF1 mouse infected with Rhizopus microsporus UTHSC 01-983 at 20 mg/kg, po BID for 5 days measured after 3 hrs post last dose; type: ADME, organism-based; parameters: dose 20 mg/kg, route oral; settings: read-out: Drug uptake; method in brief: as §3
[26] = Drug level in serum of OF1 mouse infected with Rhizopus microsporus FMR 3542 at 20 mg/kg, po BID for 5 days measured after 3 hrs post last dose; type: ADME, organism-based; parameters: dose 20 mg/kg, route oral; settings: read-out: Drug uptake; method in brief: as §3
Rhizopus microsporus [27] = experiment: Antifungal activity against Rhizopus microsporus IHEM 4770 infected in OF1 mouse assessed as reduction in fungal load in brain at 40 mg/kg, QD for 5 days; type: functional, organism-based; parameters: dose 40 mg/kg; method in brief: as §4
[28] = Drug level in serum of OF1 mouse infected with Rhizopus microsporus FMR 3542 at 40 mg/kg, po QD measured after 24 hrs post last dose; type: ADME, organism-based; parameters: dose 40 mg/kg, route oral; settings: read-out: Drug uptake; method in brief: as §3

| SMILES | MIC [1] | MIC [2] | MIC [3] | MIC [4] | MIC [5] | MIC [6] | MIC [7] | MIC [8] | MIC [9] | MIC [10] | MIC [11] | MIC [12] | MIC [13] | MIC [14] | MIC [15] | also measured |
| --- | --- | --- | --- | --- | --- | --- | --- | --- | --- | --- | --- | --- | --- | --- | --- | --- |
| CCC(C)n1ncn(-c2ccc(N3CCN(c4ccc(OCC5COC(Cn6cncn6)(c6ccc(Cl)cc6Cl)O5)cc4)CC3)cc2)c1=O (stereo not drawn) | 1 µg/mL (≈ 1.42 µM) | 2 µg/mL (≈ 2.83 µM) | 1 µg/mL (≈ 1.42 µM) | 1 µg/mL (≈ 1.42 µM) | 2 µg/mL (≈ 2.83 µM) | 1 µg/mL (≈ 1.42 µM) | 1 µg/mL (≈ 1.42 µM) | 1 µg/mL (≈ 1.42 µM) | 1 µg/mL (≈ 1.42 µM) | 1 µg/mL (≈ 1.42 µM) | 2 µg/mL (≈ 2.83 µM) | 1 µg/mL (≈ 1.42 µM) | 1 µg/mL (≈ 1.42 µM) | 4 µg/mL (≈ 5.67 µM) | 1 µg/mL (≈ 1.42 µM) | – |
| C[C@@H]1[C@H](O)[C@@H](C)/C=C/C=C/C=C/C=C/C=C/C=C/C=C/[C@H](O[C@@H]2O[C@H](C)[C@@H](O)[C@H](N)[C@@H]2O)C[C@@H]2O[C@](O)(C[C@@H](O)C[C@@H](O)[C@H](O)CC[C@@H](O)C[C@@H](O)CC(=O)O[C@H]1C)C[C@H](O)[C@H]2C(=O)O | 0.5 µg/mL (≈ 0.541 µM) | 0.5 µg/mL (≈ 0.541 µM) | 0.5 µg/mL (≈ 0.541 µM) | 0.5 µg/mL (≈ 0.541 µM) | 0.5 µg/mL (≈ 0.541 µM) | 0.5 µg/mL (≈ 0.541 µM) | 0.5 µg/mL (≈ 0.541 µM) | 0.5 µg/mL (≈ 0.541 µM) | 0.5 µg/mL (≈ 0.541 µM) | 1 µg/mL (≈ 1.08 µM) | 0.5 µg/mL (≈ 0.541 µM) | 0.5 µg/mL (≈ 0.541 µM) | 1 µg/mL (≈ 1.08 µM) | 0.5 µg/mL (≈ 0.541 µM) | 1 µg/mL (≈ 1.08 µM) | – |
| C[C@@H](c1ncncc1F)[C@](O)(Cn1cncn1)c1ccc(F)cc1F | 4 µg/mL (≈ 11.5 µM) | – | – | 4 µg/mL (≈ 11.5 µM) | – | 4 µg/mL (≈ 11.5 µM) | 4 µg/mL (≈ 11.5 µM) | 4 µg/mL (≈ 11.5 µM) | – | – | – | – | – | – | – | – |
| CC[C@@H]([C@H](C)O)n1ncn(-c2ccc(N3CCN(c4ccc(OC[C@@H]5CO[C@@](Cn6cncn6)(c6ccc(F)cc6F)C5)cc4)CC3)cc2)c1=O [POSACONAZOLE] | 2 µg/mL (≈ 2.85 µM) | 1 µg/mL (≈ 1.43 µM) | 0.5 µg/mL (≈ 0.713 µM) | 0.5 µg/mL (≈ 0.713 µM) | 2 µg/mL (≈ 2.85 µM) | 0.25 µg/mL (≈ 0.357 µM) | 0.25 µg/mL (≈ 0.357 µM) | 0.25 µg/mL (≈ 0.357 µM) | 0.5 µg/mL (≈ 0.713 µM) | 0.25 µg/mL (≈ 0.357 µM) | 1 µg/mL (≈ 1.43 µM) | 0.5 µg/mL (≈ 0.713 µM) | 0.25 µg/mL (≈ 0.357 µM) | 0.5 µg/mL (≈ 0.713 µM) | 0.25 µg/mL (≈ 0.357 µM) | concentration at 24 h [16]: 2040 ng/mL; concentration at 3 h [17]: 5960 ng/mL; concentration at 3 h [18]: 5310 ng/mL; Activity (Rhizopus microsporus [19]): Active; concentration at 24 h [20]: 1050 ng/mL; Activity (Rhizopus microsporus [21]): Active; Activity (Rhizopus microsporus [22]): Active; concentration at 24 h [23]: 2150 ng/mL; Activity (Rhizopus microsporus [24]): Active; concentration at 3 h [25]: 7600 ng/mL; concentration at 3 h [26]: 8040 ng/mL; Activity (Rhizopus microsporus [27]): Active; concentration at 24 h [28]: 950 ng/mL |
